Experimental data from ChEMBL document CHEMBL3272249, “Esters of N-tert-butylarterenol. Long-acting new bronchodilators with reduced cardiac effects” (J Med Chem, 1976).

Columns and labels:
Canis familiaris [1] = assay: Bronchodilator activity in dog assessed as time of inhibition of carbachol or histamine-induced bronchoconstriction at 530 to 1060 mg/kg, it relative to control; assay type: functional, Canis lupus familiaris; conditions: dose mg/kg 530-1060; route endotracheal
Outline: (§1)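 Anesthetized dogs with an airway cannula and a nonbreathing valve. Bronchoconstriction was induced by iv carbachol (2–4 μg/kg) or histamine diphosphate (20–50 μg/kg) and read as change in airway pressure by transducer. Each compound was tested against both agonists in different dogs, and the results were combined and averaged. Effect is % inhibition of control constriction, with at least three dogs per dose. Drugs were dissolved fresh in distilled water, diluted in saline and kept on ice.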

Canis familiaris [2] = assay: Bronchodilator activity in dog assessed as degree of inhibition of carbachol or histamine-induced bronchoconstriction at 530 to 1060 mg/kg, it relative to control; assay type: functional, Canis lupus familiaris; conditions: dose mg/kg 530-1060; route endotracheal
Outline: (§2)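 Anesthetized dogs, trachea cannulated with a nonbreathing valve. Bronchoconstriction induced by iv carbachol (2–4 μg/kg) or histamine diphosphate (20–50 μg/kg) in separate animals, and airway pressure recorded by transducer. Drug stocks were made fresh in distilled water, diluted in saline and kept on ice. Read-out was percent inhibition of control constriction, averaged over at least three dogs per dose at the higher dose. Carbachol and histamine data were combined.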

Canis familiaris [3] = assay: Bronchodilator activity in dog assessed as time of inhibition of carbachol or histamine-induced bronchoconstriction at 520 to 1040 mg/kg, it relative to control; assay type: functional, Canis lupus familiaris; conditions: dose mg/kg 520-1040; route endotracheal; outline: as §1
Canis familiaris [4] = assay: Bronchodilator activity in dog assessed as degree of inhibition of carbachol or histamine-induced bronchoconstriction at 25 to 50 mg/kg, iv relative to control; assay type: functional, Canis lupus familiaris; conditions: dose mg/kg 25-50; outline: as §2
Canis familiaris [5] = assay: Cardiotoxicity in spontaneously respiring dog assessed as time of increase in heart rate at 520 to 1040 mg/kg, it relative to control; assay type: toxicity, organism-based, Canis lupus familiaris; parameters: dose 520-1040 mg/kg, route endotracheal; conditions: in vivo, inhaled_or_intranasal
Outline: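 Anesthetized, spontaneously respiring dogs. Heart rate monitored by lead II EKG, with blood pressure taken from the right femoral artery by pressure transducer and recorded on a polygraph. Drug stocks made fresh in distilled water, diluted in physiological saline and kept on ice. Dosing was iv, id or it as listed. The duration of the heart-rate increase was recorded in h, with more than 4 dogs per dose.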

Canis familiaris [6] = assay: Bronchodilator activity in dog assessed as time of inhibition of carbachol or histamine-induced bronchoconstriction at 25 to 50 mg/kg, iv relative to control; assay type: functional, Canis lupus familiaris; conditions: dose mg/kg 25-50
Outline: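 Dog airway model: anesthetized, cannulated via a nonbreathing valve, with airway pressure changes recorded after iv carbachol (2–4 μg/kg) or histamine diphosphate (20–50 μg/kg) challenge, each agonist in different animals. Compounds were given iv, intraduodenally or intratracheally from fresh aqueous stocks diluted in saline. Duration (h) of inhibition of induced bronchoconstriction was followed, and the two agonist datasets were pooled.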

Canis familiaris [7] = assay: Cardiotoxicity in spontaneously respiring dog assessed as degree of increase in heart rate at 25 to 50 mg/kg, iv relative to control; assay type: toxicity, organism-based, Canis lupus familiaris; parameters: dose 25-50 mg/kg, route intravenous; conditions: in vivo
Outline: (§3)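 Anesthetized, spontaneously respiring dogs. Heart rate was taken from a lead II EKG, and blood pressure from the right femoral artery by transducer. The increase in heart rate (beats/min) was scored on a graded scale with more than 4 dogs per dose, and its duration was recorded. Drugs were dissolved fresh in distilled water, diluted in physiological saline and kept on ice.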

Canis familiaris [8] = assay: Cardiotoxicity in spontaneously respiring dog assessed as degree of increase in heart rate at 520 to 1040 mg/kg, it relative to control; assay type: toxicity, organism-based, Canis lupus familiaris; parameters: dose 520-1040 mg/kg, route endotracheal; conditions: in vivo, inhaled_or_intranasal; outline: as §3
Canis familiaris [9] = assay: Bronchodilator activity in dog assessed as degree of inhibition of carbachol or histamine-induced bronchoconstriction at 520 to 1040 mg/kg, it relative to control; assay type: functional, Canis lupus familiaris; conditions: dose mg/kg 520-1040; route endotracheal; outline: as §2
Canis familiaris [10] = assay: Cardiotoxicity in spontaneously respiring dog assessed as time of increase in heart rate at 25 to 50 mg/kg, iv relative to control; assay type: toxicity, organism-based, Canis lupus familiaris; parameters: dose 25-50 mg/kg, route intravenous; conditions: in vivo; outline: as §3

| Compound | Time (Canis familiaris [1]) | inhibition (INH) (Canis familiaris [2]) | Time (Canis familiaris [3]) | inhibition (INH) (Canis familiaris [4]) | Time (Canis familiaris [5]) | Time (Canis familiaris [6]) | Activity (Canis familiaris [7]) | Activity (Canis familiaris [8]) | inhibition (INH) (Canis familiaris [9]) | Time (Canis familiaris [10]) |
| --- | --- | --- | --- | --- | --- | --- | --- | --- | --- | --- |
| Cc1ccc(CC(=O)Oc2ccc([C@@H](O)CNC(C)(C)C)cc2OC(=O)Cc2ccc(C)cc2)cc1.Cl | 2 h | 40% |  |  |  |  |  |  |  |  |
| CC(=O)Oc1cc([C@@H](O)CNC(C)(C)C)ccc1OC(=O)c1ccc(C)cc1.CS(=O)(=O)O |  |  | >1 h | >70% | < 1 h | <1 h | 40% | 5% | >70% | < 0.5 h |
